High-throughput results from PubChem BioAssay.
NF-kB neuron act: compounds increasing NF-kB expression in human neuronal cells; 190,000 compounds, 1.6% hits; fold change at 12.5 µM; AID 1239; NF-kB reporter expression; active compounds read high; in the data active = fold change above about 3.3
FLuc stim CS: affects firefly luciferase, flagging false hits in luciferase stimulation screens. P08659. ATPlite luciferase biochemical, luminescence, 10 min; 0 = ATP-free wells, 1 = DMSO control. activation factor at 10 µM. 200,000 tested, under 10 active;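 active = luciferase activation factor, scaled between plate controls, of at least 2 with compound at 10 µM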
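System: luciferase plus luciferin reagent, cell-free; medium: PBS as buffer for the ATP substrate; dosing: test compounds dosed from 2 mM stocks in 100% DMSO; timing: 10 min post-reagent at room temperature; measured by: luminescence measurement of luciferase light output; evaluation: luciferase activation, seen as luminescence increase over controls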
APP 5'UTR act: activates APP 5'UTR luciferase reporter. 190,000 compounds, 1% hits. SH-SY5Y APP 5'UTR luciferase reporter, luminescence; zero percent = DMSO vehicle wells. activation, % at 2 µM;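 active = activation above a set limit, based on mean plus 3 SD of controls, cut at about 140% in these data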
STAT1 act: STAT1 signaling activation; NIH 3T3 STAT1-luciferase reporter, IFN-gamma, luminescence; 100% = IFN-gamma alone, no compound; activation (% of control), % at 5.5 µM; 200,000 compounds, 2.6% hits; AID 932;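 active = activation above the screen-wide mean activation plus 3 SD, cut at about 130% in these data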;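 also: raw ratio to IFN-gamma control signal so 100% means no change and 0% no light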
FLuc inh counter: Photinus pyralis luciferase inhibition counter-screen; P08659; ATPLite firefly luciferase biochemical luminescence, 10 min; inhibition, % at 10 µM; 200,000 compounds, 1.5% hits; AID 1006;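 active = inhibition above about 50% when tested at 10 µM, limit read from the data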
Active calls of the source: *; / = no result given. Most compounds without a hit are left out; they make up all but 4.1% or so of the library.

SMILES	NF-kB neuron act	FLuc stim CS	APP 5'UTR act	STAT1 act	FLuc inh counter
CC(=O)Oc1ccc(C(=O)NCCc2ccccc2)cc1	2.9	0.5	127	104	51*
Cc1cccc2nc(CSc3ccccc3N)cn12	4.6*	/	132	140*	/
COc1ccccc1/C=C/C(=O)N1CCC(c2ccccc2)C1 (stereo not drawn)	2.4	0.7	52	134*	35
Fc1ccc(Nc2nc(-c3cccnc3)cs2)cc1	3.6*	0.7	106	136*	26
CNc1nc(OCC(F)(F)F)nc(N2CCN(C34CC5CC(CC(C5)C3)C4)CC2)n1	/	/	16	111	/
O=C1C(=Cc2cccs2)C(=O)c2ccccc21	1.2	0.5	3	105	53*
CC(C)(C)C1CCc2c(sc(NC(=O)c3cccs3)c2C(N)=O)C1 (stereo not drawn)	0.82	0.4	-5	51	58*
Cc1nn2cc(-c3ccc(-c4ccccc4)cc3)nc2s1	4.4*	0.8	117	113	23
CCOc1ccc(N2C(=O)CC(SCCN)C2=O)cc1 (stereo not drawn)	2.2	0.4	68	118	57*
O=c1c2ccccc2nnn1CSc1nnc2ccccn12	1.7	1	78	146*	-2
CCCC(=O)NNC(=O)c1ccoc1C	1.2	1.1	-13	96	-8
CC(C)n1cc(CN2CCN(CCc3ccccc3)C(CCO)C2)cn1 (stereo not drawn)	1.1	1.1	-13	106	-10
C=CCn1nc([N+](=O)[O-])nc1Sc1cccc2cccnc12	3.5*	1	-44	108	-1
COc1ccc(-c2nnc(-c3ccc(N(C)C)cc3)o2)cc1	2.2	0.9	-7	112	12
CC(=NC1CCCC1)c1c(C)[nH]n(-c2nc3ccccc3s2)c1=O	0.98	0.8	61	142*	24
Cn1c(C(C#N)C2=C(Cl)C(=O)N(c3ccccc3)C2=O)nc2ccccc21 (stereo not drawn)	0.67	1	1	99	2
COc1cc(/C=C/c2nnc3c4ccccc4ncn23)cc(OC)c1OC	0.33	1	2	89	0
Cc1ccc(-c2noc(-c3ccoc3C)n2)cc1	2.5	0.7	92	154*	35
Cc1ccc2nc(NC(=S)NC(=O)c3ccco3)sc2c1	1.4	0.1	163*	125	90*
S=c1[nH]nc(C2CCCCC2)o1	0.98	1.1	61	98	-11
COC(=O)C(NS(C)(=O)=O)(c1c(C)[nH]c2ccccc12)C(F)(F)F (stereo not drawn)	1.7	1	8	104	-5
O=C(NC1CCCC1)C1CCN(C(=O)c2ccc(-c3ccccc3)cc2)CC1	1	1	1	91	-2
O=C(Nc1ccncc1)c1cccc(F)c1	1	1.1	5	100	-8
COc1cc(/C=N/Nc2nc(N3CCCC3)nc(N3CCCC3)n2)ccc1O	0.56	1	-1	100	-2
Cc1ccc(C(=O)COC(=O)CNS(=O)(=O)c2ccccc2)cc1[N+](=O)[O-]	1.1	1	4	97	-3
SMILES	NF-kB neuron act	FLuc stim CS	APP 5'UTR act	STAT1 act	FLuc inh counter
O=C(CCSCc1ccccc1)Nc1ccc2c(c1)OCCO2	1.4	0.9	4	126	5
CC1(C)Cc2c(sc(NC(=O)c3ccco3)c2C#N)CO1	2.8	0.2	78	126	75*
C/C(=N\Nc1ccc(C(=O)O)cc1)c1ccc(-n2ccnc2)cc1	1	1	102	138*	1
N/C(=N\OS(=O)(=O)c1ccc(Cl)cc1)c1ccccn1	1.3	1	-6	107	-4
Oc1c(C=Nc2ccccc2)sc2ccccc12	4.6*	0.1	77	118	95*
CCc1cc2ccc(C)cc2nc1SCC(=O)Nc1cc(C)on1	0.92	1.1	2	101	-8
c1ccc(-c2csc(NNC3=NCCCCC3)n2)cc1	0.92	1	25	132*	-4
CC(C)(C)C(=O)Nc1ccccc1C(=O)OCC(=O)c1ccc2c(c1)OCCO2	0.67	0.8	24	97	22
CC(=O)Nc1ccc(S(=O)(=O)Nc2nc3ccccc3nc2-n2ccc(=NC(=O)c3ccc(F)cc3)cc2)cc1	1.1	1.1	3	104	-7
Brc1ccc(-c2nc(N/N=C/c3cccnc3)c3ccccc3n2)cc1	1.3	0	-10	97	96*
c1ccc(-c2csc(-c3ccncc3)n2)cc1	1.4	1	7	133*	3
O=c1oc2ccccc2cc1-c1nc2c(s1)CCc1ccccc1-2	0.96	1	/	104	1
